These results are taken from ChEMBL document CHEMBL1154678, “beta-Lactams derived from a carbapenem chiron are selective inhibitors of human fatty acid amide hydrolase versus human monoacylglycerol lipase” (J Med Chem, 2009).

For series [1], the target named is T1, Fatty-acid amide hydrolase 1 (Homo sapiens, UniProt O00519).
T1 sequence (O00519 whole entry): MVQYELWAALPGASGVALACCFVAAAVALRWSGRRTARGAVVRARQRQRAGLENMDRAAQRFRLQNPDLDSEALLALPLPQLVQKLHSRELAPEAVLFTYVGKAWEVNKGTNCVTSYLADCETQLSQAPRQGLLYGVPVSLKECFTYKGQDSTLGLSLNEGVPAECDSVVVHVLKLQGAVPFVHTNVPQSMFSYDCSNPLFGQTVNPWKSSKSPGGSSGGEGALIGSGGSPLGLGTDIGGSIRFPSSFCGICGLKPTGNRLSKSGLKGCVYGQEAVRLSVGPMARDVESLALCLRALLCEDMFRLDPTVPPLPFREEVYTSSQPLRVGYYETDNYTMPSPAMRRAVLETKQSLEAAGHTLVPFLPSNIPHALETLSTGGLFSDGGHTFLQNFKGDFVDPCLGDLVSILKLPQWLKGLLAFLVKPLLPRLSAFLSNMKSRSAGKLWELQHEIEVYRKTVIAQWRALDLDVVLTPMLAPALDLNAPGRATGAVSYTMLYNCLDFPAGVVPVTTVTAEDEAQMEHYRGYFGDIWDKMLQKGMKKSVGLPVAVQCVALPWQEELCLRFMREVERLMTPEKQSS
Nature of the series: Inhibition of human recombinant FAAH using [3H]anandamide by competitive hydrolysis assay. In a few lines: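 Compounds were added in DMSO, with DMSO alone as control, plus [3H]-AEA at 2 μM final, 37 °C for 10 min. The reaction was stopped on ice with cold chloroform/methanol (1:1), and the aqueous phase was counted by LSC with the buffer-only blank subtracted. IC50 is the mean of three independent experiments.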

The target in series [2] is T2, Monoglyceride lipase (Homo sapiens, UniProt Q99685).
T2 sequence (Q99685 whole entry): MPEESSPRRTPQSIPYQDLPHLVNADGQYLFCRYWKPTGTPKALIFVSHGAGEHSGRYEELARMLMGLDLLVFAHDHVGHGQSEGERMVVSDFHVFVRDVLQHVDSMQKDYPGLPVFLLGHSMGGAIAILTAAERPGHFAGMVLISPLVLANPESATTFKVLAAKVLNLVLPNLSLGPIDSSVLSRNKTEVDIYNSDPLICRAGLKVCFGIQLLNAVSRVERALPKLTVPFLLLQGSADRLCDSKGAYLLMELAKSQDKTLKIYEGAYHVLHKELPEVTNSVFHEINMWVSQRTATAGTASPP
In words: Inhibition of human recombinant MGL using 2-oleoylglycerol by competitive hydrolysis assay. The method, boiled down:
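Compounds were added in DMSO, with DMSO as control, plus [3H]-2-oleoylglycerol at 2 μM final, 37 °C for 10 min. Ice-cold chloroform/methanol (1:1) quench, and the methanol/buffer phase was counted by LSC with the blank subtracted. Results are means of three independent assays.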

For series [3], the target named is T3, Monoglyceride lipase (Homo sapiens) (UniProt Q99685).
T3 sequence (whole entry): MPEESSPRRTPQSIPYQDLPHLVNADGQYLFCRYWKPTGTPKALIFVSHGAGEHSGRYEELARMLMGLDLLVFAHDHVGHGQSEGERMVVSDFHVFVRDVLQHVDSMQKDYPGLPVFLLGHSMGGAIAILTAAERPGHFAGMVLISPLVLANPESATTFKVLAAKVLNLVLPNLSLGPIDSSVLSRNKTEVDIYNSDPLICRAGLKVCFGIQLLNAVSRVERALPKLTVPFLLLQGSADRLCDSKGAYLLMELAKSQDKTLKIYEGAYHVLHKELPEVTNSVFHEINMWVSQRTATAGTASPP
In words: Inhibition of human recombinant MGL using 2-oleoylglycerol at 100 uM by competitive hydrolysis assay.

Series [4] addresses T3, Monoglyceride lipase (Homo sapiens). Nature of the series: Inhibition of human recombinant MGL using 2-oleoylglycerol at 1 uM by competitive hydrolysis assay.
Substrate in series [5]: C=CCCC(=O)N1C[C@@H]([C@@H](C)OC(=O)CCCc2ccccc2)C1=O
Nature of the series: Hydrolytic activity of human recombinant FAAH at 15 nM by liquid scintillation counting.

Substrate in series [6]: C=CCCC(=O)N1C[C@@H]([C@@H](C)OC(=O)CCCc2ccccc2)C1=O
In words: Hydrolytic activity of human recombinant FAAH at 45 nM by liquid scintillation counting.

In general, IC50 refers to the concentration that inhibits the measured activity by half. As a reminder, the inhibition is the change of the read-out against control, counted positive when it falls. `C=CCCC(=O)O[C@H](C)[C@@H]1CN(C(=O)CCC=C)C1=O`: the half-inhibitory concentration (IC50) in series [1] was 98 nM; in series [2] (read-out: IC50), 23300 nM. For the same molecule, the inhibition in series [3] is 99%.

On to `CC(=O)O[C@@H]1[C@@H]([C@@H](C)O)C(=O)N1C(=O)CCc1ccccc1`, for which the IC50 in series [1] was 224000 nM. Moreover, the inhibition in series [3] was determined as 48%.

Take `CC(=O)O[C@@H]1[C@@H]([C@@H](C)OC(=O)Cc2ccc(-c3ccccc3)cc2)C(=O)N1C(=O)CCc1ccccc1`: in series [1], the IC50 was found to be 826 nM. For the same molecule, the inhibition in series [3] stood at 66%.

On to `C[C@@H](OC(=O)CCc1ccccc1)[C@@H]1CN(C(=O)CCc2ccccc2)C1=O`, for which the inhibition was 0% in series [4] and 100% in series [3]. The IC50 in series [1] worked out at 157 nM.

For `C=CCCC(=O)N1C[C@@H]([C@@H](C)OC(=O)CCCc2ccccc2)C1=O`, the IC50 in series [1] was found to be 5 nM; in series [2] (read-out: IC50), 4060 nM. In series [3], the inhibition was 89%.

As for `C[C@@H](OC(=O)Cc1ccc(-c2ccccc2)cc1)[C@@H]1CN(C(=O)CCCc2ccccc2)C1=O`, the IC50 in series [1] came out at 32 nM. Moreover, the inhibition in series [3] was determined as 0%.

For the molecule `CC(=O)O[C@@H]1[C@@H]([C@@H](C)OC(=O)CCCc2ccccc2)C(=O)N1C(=O)CCc1ccccc1`, the inhibition in series [4] was determined as 0%; in series [3], 100%. In addition, in series [1], the IC50 was determined as 960 nM.

Regarding `C=CCCC(=O)O[C@H](C)[C@H]1C(=O)N(C(=O)CCC=C)[C@@H]1OC(C)=O`, the inhibition in series [4] was 33%; in series [3], 99%. In addition, the IC50 is 1900 nM in series [1] and 133000 nM in series [2] (read-out: IC50).

For `C=CCCC(=O)N1C[C@@H]([C@@H](C)OC(=O)Cc2ccc(-c3ccccc3)cc2)C1=O`, the IC50 was found to be 12 nM in series [1] and 1840 nM in series [2] (read-out: IC50). Also, in series [3], the inhibition turned out to be 91%.

With `C[C@@H](O)[C@@H]1CN(C(=O)CCc2ccccc2)C1=O`, the IC50 in series [1] was 409000 nM. For the same molecule, the inhibition in series [3] is 8%.

For `C[C@@H](OC(=O)CCCCc1ccccc1)[C@@H]1CN(C(=O)CCc2ccccc2)C1=O`, the results for the inhibition in series [4] and in series [3] were 0% and 100%, respectively. For the same molecule, the IC50 in series [1] is 91 nM.

Turning to `CC(=O)O[C@@H]1[C@@H]([C@@H](C)OC(=O)CCCc2ccccc2)C(=O)N1C(=O)CCCc1ccccc1`, the inhibition was 0% in series [4] and 100% in series [3]. In addition, the 50% inhibitory concentration (IC50) in series [1] came to 3120 nM.

For the molecule `C=CCCC(=O)N1C(=O)[C@H]([C@@H](C)O)[C@H]1OC(C)=O`, the concentration for half-maximal inhibition (IC50) in series [1] worked out at 537000 nM. The inhibition in series [3] worked out at 16%.

Take `C[C@@H](OC(=O)CCCc1ccccc1)[C@@H]1CN(C(=O)CCc2ccccc2)C1=O`: the inhibition in series [4] turned out to be 0%; in series [3] it was 100%. Moreover, in series [1], the IC50 amounted to 49 nM.

Regarding `C[C@@H](OC(=O)CCc1ccccc1)[C@@H]1CN(C(=O)CCCc2ccccc2)C1=O`, in series [1], the concentration for half-maximal inhibition (IC50) came to 57 nM. For the same molecule, the inhibition in series [3] was 54%.

As for `C=CCCCC(=O)N1C[C@@H]([C@@H](C)OC(=O)Cc2ccc(-c3ccccc3)cc2)C1=O`, the IC50 in series [1] came to 14 nM; in series [2] (read-out: IC50), 14600 nM. Moreover, the inhibition in series [3] was 67%.

For the molecule `CC(=O)O[C@@H]1[C@@H]([C@@H](C)OC(=O)CCc2ccccc2)C(=O)N1C(=O)CCc1ccccc1`, the figures for the inhibition in series [4] and in series [3] were 0% and 100%, respectively. For the same molecule, in series [1], the IC50 is 2020 nM.

As to `C[C@@H](OC(=O)Cc1ccc(-c2ccccc2)cc1)[C@@H]1CN(C(=O)CCCCc2ccccc2)C1=O`, in series [1], the IC50 is 236 nM. Besides, the inhibition in series [3] was determined as 25%.

Regarding `C[C@@H](OC(=O)CCCc1ccccc1)[C@@H]1CN(C(=O)CCCc2ccccc2)C1=O`, the inhibition is 0% in series [4] and 100% in series [3]. The IC50 in series [1] is 30 nM.

As for `C=CCCCC(=O)N1C[C@@H]([C@@H](C)OC(=O)CCCc2ccccc2)C1=O`, the figures for the IC50 in series [1] and in series [2] (read-out: IC50) were 10 nM and 8510 nM, respectively. Also, in series [3], the inhibition is 85%.

For `C[C@@H](OC(=O)Cc1ccc(-c2ccccc2)cc1)[C@@H]1CNC1=O`, in series [1], the half-maximal inhibitory concentration (IC50) was 6500 nM. In series [3], the inhibition was found to be 16%.

In the case of `CC(=O)O[C@@H]1[C@@H]([C@@H](C)OC(=O)Cc2ccc(-c3ccccc3)cc2)C(=O)N1C(=O)CCCc1ccccc1`, the inhibition was 0% in series [4] and 100% in series [3]. For the same molecule, the IC50 in series [1] was 708 nM.

In the case of `C=CCCCC(=O)O[C@H](C)[C@@H]1CN(C(=O)CCC=C)C1=O`, the IC50 in series [1] was determined as 32 nM; in series [2], 4720 nM; in series [2] (read-out: IC50), 4720 nM. Further, the inhibition in series [3] amounted to 8%.

As for `CC(=O)O[C@@H]1[C@@H]([C@@H](C)OC(=O)CCc2ccccc2)C(=O)N1C(=O)CCCc1ccccc1`, the inhibition in series [4] is 0%; in series [3], 100%. Also, in series [1], the IC50 is 5120 nM.

For `C[C@@H](OC(=O)Cc1ccc(-c2ccccc2)cc1)[C@@H]1CN(C(=O)CCc2ccccc2)C1=O`, the IC50 in series [1] was determined as 50 nM. Besides, the inhibition in series [3] was 31%.

For `C=CCCC(=O)N1C[C@@H]([C@@H](C)O)C1=O`, the results for the inhibition in series [4] and in series [3] were 8% and 89%, respectively. For the same molecule, the IC50 in series [1] was 7900 nM.

`CC(=O)O[C@@H]1[C@@H]([C@@H](C)O)C(=O)N1C(=O)CCCc1ccccc1`: the IC50 in series [1] was 183000 nM. The inhibition in series [3] turned out to be 61%.

As to `C[C@@H](OC(=O)CCCc1ccccc1)[C@@H]1CN(C(=O)CCCCc2ccccc2)C1=O`, in series [1], the IC50 was found to be 449 nM. The inhibition in series [3] was determined as 39%.

As to `C[C@@H](OC(=O)CCCCc1ccccc1)[C@@H]1CN(C(=O)CCCc2ccccc2)C1=O`, the 50% inhibitory concentration (IC50) in series [1] is 45 nM. In series [3], the inhibition was found to be 59%.

B1: Fatty-acid amide hydrolase 1 (Homo sapiens), O00519 (protein)
chain: MVQYELWAALPGASGVALACCFVAAAVALRWSGRRTARGAVVRARQRQRAGLENMDRAAQRFRLQNPDLDSEALLALPLPQLVQKLHSRELAPEAVLFTYVGKAWEVNKGTNCVTSYLADCETQLSQAPRQGLLYGVPVSLKECFTYKGQDSTLGLSLNEGVPAECDSVVVHVLKLQGAVPFVHTNVPQSMFSYDCSNPLFGQTVNPWKSSKSPGGSSGGEGALIGSGGSPLGLGTDIGGSIRFPSSFCGICGLKPTGNRLSKSGLKGCVYGQEAVRLSVGPMARDVESLALCLRALLCEDMFRLDPTVPPLPFREEVYTSSQPLRVGYYETDNYTMPSPAMRRAVLETKQSLEAAGHTLVPFLPSNIPHALETLSTGGLFSDGGHTFLQNFKGDFVDPCLGDLVSILKLPQWLKGLLAFLVKPLLPRLSAFLSNMKSRSAGKLWELQHEIEVYRKTVIAQWRALDLDVVLTPMLAPALDLNAPGRATGAVSYTMLYNCLDFPAGVVPVTTVTAEDEAQMEHYRGYFGDIWDKMLQKGMKKSVGLPVAVQCVALPWQEELCLRFMREVERLMTPEKQSS
The Vmax is the top rate of the reaction or transport when substrate is in excess. In the case of B1, the Vmax was 12.8 nmol/min/mg in series [5] and 11.9 nmol/min/mg in series [6].
